# In article PMC2752828 (Organic & biomolecular chemistry, 2008):
# Biological target: T1, Cdc25B catalytic domain (Homo sapiens, UniProt P30305)
# T1 sequence (P30305 374-551 limits assumed): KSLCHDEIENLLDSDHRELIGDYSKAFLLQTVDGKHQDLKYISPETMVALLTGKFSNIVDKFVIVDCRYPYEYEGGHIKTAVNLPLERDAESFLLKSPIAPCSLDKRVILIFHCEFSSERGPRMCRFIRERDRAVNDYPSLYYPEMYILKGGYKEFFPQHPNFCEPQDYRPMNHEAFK
# Assay: OMFP fluorescence phosphatase assay, 10-point curve
# Assay type: biochemical
# In short: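 Recombinant human Cdc25B catalytic domain incubated with test compound and O-methylfluorescein phosphate substrate for 60 min; fluorescence change read at 485 nm excitation/525 nm emission. Percent inhibition taken relative to maximum and minimum controls. IC50 fitted to four-parameter logistic model over 10 concentrations, 25 μM to 0.2 μM; two independent experiments in triplicate.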
row,IC50 [nM],Structure (SMILES)
1,5300 ± 600,"COc1ccnc2c1C(=O)C(NCCN1CCOCC1)=C(F)C2=O [WDP1149, 7-Fluoro-4-methoxy-6-(2-morpholin-4-yl-ethylamino)quinoline-5,8-dione]"
2,500 ± 100,"O=C1C(Cl)=C(NCCN2CCOCC2)C(=O)c2nccnc21 [WDP1263, 6-Chloro-7-(2-morpholin-4-yl-ethylamino)quinoxaline-5,8-dione]"
3,1100 ± 100,"O=C1C(Cl)=C(NCCN2CCOCC2)C(=O)c2c(Cl)ccnc21 [WDP1079, 4,7-Dichloro-6-(2-morpholin-4-yl-ethylamino)quinoline-5,8-dione]"
